The source made the active and inactive calls.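 Rule for the calls, unless noted: active = viability at or below 10% of carrier control in both of two separate runs; inconclusive = viability at or below 10% in only one of the two runs; inactive = the rest.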
Key:
[1] = reducers of endogenous Her2 protein level, primary screen, SKBR3 breast tumor cells, AlphaScreen, ATP viability (AID 461;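 active = Her2 level under about 52% in both replicate screens, with viability over 70% of control, limit read from the data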;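 for Her2 level: lower value means less Her2 protein in the cells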;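 for viability: percent of carrier control wells set as 100% viability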); details: 18-24 h, measured here: SKBR3 viability, ATP luminescence, at 10 µM
[2] = target: Receptor tyrosine-protein kinase erbB-2 (Homo sapiens) (UniProt P04626); experiment: as above; details: 18-24 h, at 10 µM, stronger effect = lower value
Sequence of Receptor tyrosine-protein kinase erbB-2 (Homo sapiens) (P04626 whole entry, looked up): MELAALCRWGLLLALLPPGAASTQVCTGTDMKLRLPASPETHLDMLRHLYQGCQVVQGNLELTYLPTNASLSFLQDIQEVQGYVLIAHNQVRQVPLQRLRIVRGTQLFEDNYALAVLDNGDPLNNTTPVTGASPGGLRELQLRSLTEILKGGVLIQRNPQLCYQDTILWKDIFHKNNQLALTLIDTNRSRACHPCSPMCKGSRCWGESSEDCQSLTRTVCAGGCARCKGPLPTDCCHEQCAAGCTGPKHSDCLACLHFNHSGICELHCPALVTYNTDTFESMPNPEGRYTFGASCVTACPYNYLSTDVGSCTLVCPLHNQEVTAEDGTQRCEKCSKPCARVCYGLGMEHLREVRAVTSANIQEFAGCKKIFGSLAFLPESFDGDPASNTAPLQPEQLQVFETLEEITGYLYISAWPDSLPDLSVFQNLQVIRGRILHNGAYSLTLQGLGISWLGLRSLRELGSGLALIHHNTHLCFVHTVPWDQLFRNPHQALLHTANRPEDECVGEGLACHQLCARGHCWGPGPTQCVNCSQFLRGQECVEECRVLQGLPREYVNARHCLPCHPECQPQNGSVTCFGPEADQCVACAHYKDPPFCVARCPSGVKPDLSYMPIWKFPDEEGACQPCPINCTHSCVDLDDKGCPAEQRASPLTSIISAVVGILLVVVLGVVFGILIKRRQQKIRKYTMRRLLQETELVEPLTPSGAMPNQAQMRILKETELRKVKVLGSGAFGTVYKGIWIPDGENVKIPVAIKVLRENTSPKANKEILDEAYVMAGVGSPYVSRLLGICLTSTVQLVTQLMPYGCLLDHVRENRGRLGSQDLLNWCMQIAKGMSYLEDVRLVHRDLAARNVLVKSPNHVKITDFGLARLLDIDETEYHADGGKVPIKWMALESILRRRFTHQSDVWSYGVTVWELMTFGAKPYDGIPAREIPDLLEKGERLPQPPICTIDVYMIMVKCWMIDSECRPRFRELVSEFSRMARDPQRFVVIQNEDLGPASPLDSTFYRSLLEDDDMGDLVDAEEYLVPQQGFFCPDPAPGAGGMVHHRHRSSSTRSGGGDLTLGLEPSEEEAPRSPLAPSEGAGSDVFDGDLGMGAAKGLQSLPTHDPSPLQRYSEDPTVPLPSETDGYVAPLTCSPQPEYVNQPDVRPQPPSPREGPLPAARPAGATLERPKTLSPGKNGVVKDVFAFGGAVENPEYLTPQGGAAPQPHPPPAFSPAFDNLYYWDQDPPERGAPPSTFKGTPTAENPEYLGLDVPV

[3] = SK-BR-3 cell growth inhibitors, pilot screen, 24 h, human (AID 572); details: SK-BR-3 viability, CellTiter-Glo luminescence, at 10 µM, stronger effect = lower value;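 note: compound exposure lasted between 18 and 24 h rather than exactly 24 h; 100% = carrier-treated control wells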
[4] = HUVEC growth inhibition – cell-based, human, primary screen (AID 575;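 active = viability at or below 30% in both replicate assays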;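 note: 100% = median of untreated cell wells with 0.1% DMSO on each plate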); details: HUVEC proliferation, CellTiter-Glo luminescence, 72 h; at 10 µM; stronger effect = lower value
How it was run: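 Assay system: Primary human umbilical vein endothelial cells | Quantity: 1250 cells per well | Medium: Supplemented EBM, 2% fetal bovine serum | Detection: CellTiter-Glo luminescence measuring cellular ATP | Read-out: % viability vs DMSO wells | Plate: Collagen-coated 384-well format | Times: 72 h exposure, 37 °C, 5% CO2, 30 min RT equilibration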

[5] = growth inhibitors of H69AR lung tumor, primary screen, human, duplicate replicates (AID 580;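 active = viability at or under a set limit in both replicates, limit being median viability minus 3 SD, cut at about 48% in these data, passing the limit was not always enough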;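 note: 100% = mean luminescence of untreated wells and 0% = no signal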); details: H69AR lung tumor cells viability, ATP luminescence, 72 h; at 10 µM; stronger effect = lower value
[6] = reversal of MRP1-mediated doxorubicin resistance, pilot screen, H69AR cells, doxorubicin co-treatment (AID 601;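 active = viability loss from added drug above about 55%, and viability with drug at most 40%, in both replicates, limit read from the data, passing the limit was not always enough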); details: CellTiter-Glo, 72 h, at 10 µM; for differential viability (reversal): stronger effect = higher value
[7] = 384-well plate pilot, post-Golgi transport modulator project, inhibition of yeast transport mutant growth (AID 636; in the data active = inhibition above about 31%); details: absorbance 615 nm, about 18 h, stronger effect = higher value
[8] = growth suppression of yeast trafficking mutant, preliminary HTS, modulators of trafficking downstream of Golgi apparatus project, 1536-format plate, OD 615 nm (AID 637; in the data active = inhibition above about 30%); details: yeast transport mutant growth, absorbance 615 nm, 18 h; stronger effect = higher value
[9] = H69AR cells + 2 uM doxorubicin, measured here: viability with 2 uM doxorubicin, stronger effect = lower value
[10] = H69AR cells, compound alone cytotoxicity

SMILES | viability [1] [%] | Her2 level [2] | viability [3] | viability [4] | viability [5] | differential viability (reversal) ([6]; H69AR cells + 2 uM doxorubicin) | viability [6, 9] [%] | viability [6, 10] [%] | inhibition [7] | inhibition [8]
CCN(CC)C(=O)CSc1nnc([C@@H](N)Cc2ccccc2)o1 | 82 | 106% (inactive) | 82% (inactive) | 98.5% (inactive) | 98.2% (inactive) | 3.4% (inactive) | 94.8 | 98.2 | -1.87% (inactive) | 35.4% (active)
CCOC(=O)C1CCCN(C(=O)c2ccc(CS(=O)(=O)Cc3ccccc3C)o2)C1 (stereo not given) | 94.5 | 97.5% (inactive) | 94.5% (inactive) | 84.4% (inactive) | 96.2% (inactive) | 9.89% (inactive) | 86.3 | 96.2 | -0.39% (inactive) | -8.23% (inactive)
CCN1CCN(c2c(Cl)cccc2NC(=O)c2ccco2)CC1 | 67.5 | 88% (inactive) | 67.5% (inactive) | 98.1% (inactive) | 97.5% (inactive) | 7.33% (inactive) | 90.1 | 97.5 | -3.33% (inactive) | -0.32% (inactive)
Cc1ccc(S(=O)(=O)Cc2ccc(C(=O)NCc3ccc4c(c3)OCO4)o2)cc1 | 98 | 84% (inactive) | 98% (inactive) | 84.7% (inactive) | 94.1% (inactive) | 6.79% (inactive) | 87.3 | 94.1 | -3.29% (inactive) | -4.76% (inactive)
COc1cccc(CN(C)CC(=O)NC(=O)NCc2ccco2)c1 | 106 | 100% (inactive) | 106% (inactive) | 92.7% (inactive) | 84.7% (inactive) | 5.36% (inactive) | 79.4 | 84.7 | 0.92% (inactive) | 21.4% (inactive)
CCOC(=O)c1ccc(-c2c(C(=O)OCC)oc3cc(O)c(CC)cc3c2=O)o1 | 96.5 | 88.5% (inactive) | 96.5% (inactive) | 76.6% (inactive) | 83.3% (inactive) | -19.3% (inactive) | 103 | 83.3 | -3.42% (inactive) | 11.6% (inactive)
O=C(OCC(=O)N1CCCC1)c1cncc(Br)c1 | 106 | 90% (inactive) | 106% (inactive) | 106% (inactive) | 102% (inactive) | 15.6% (inactive) | 86.4 | 102 | -7.57% (inactive) | 5.33% (inactive)
CCN(CC)C(=O)CSc1nc2ccc(NC(=O)CSc3nccn3C)cc2s1 | 88.5 | 93.5% (inactive) | 88.5% (inactive) | 68.2% (inactive) | 91% (inactive) | 6.22% (inactive) | 84.8 | 91 | -4.47% (inactive) | -1.45% (inactive)
CCc1nnc(NC(=O)C2CC(=O)N(Cc3ccco3)C2)s1 (stereo not given) | 107 | 95% (inactive) | 107% (inactive) | 111% (inactive) | 98.4% (inactive) | 4% (inactive) | 94.4 | 98.4 | -2.93% (inactive) | 2.1% (inactive)
Cc1ccccc1CN1CCN(CC(=O)NCc2ccccc2)C1=O | 113 | 117% (inactive) | 113% (inactive) | 97.9% (inactive) | 89.9% (inactive) | 6.96% (inactive) | 83 | 89.9 | -5.32% (inactive) | 2.79% (inactive)
COc1cccc(-n2ccnc2SCC(=O)N2CCc3ccccc32)c1 | 94.5 | 102% (inactive) | 94.5% (inactive) | 109% (inactive) | 102% (inactive) | -5.1% (inactive) | 107 | 102 | 0.93% (inactive) | -3.06% (inactive)
COc1cccc(CNC(=O)CCn2c(=O)oc3ccccc32)c1 | 77.5 | 94.5% (inactive) | 77.5% (inactive) | 94.7% (inactive) | 86.4% (inactive) | -3.03% (inactive) | 89.4 | 86.4 | -5.92% (inactive) | -1.82% (inactive)
COc1ccc2[nH]c(=O)c(CN(C(=O)c3cccnc3)c3ccccc3OC)cc2c1 | 104 | 97% (inactive) | 104% (inactive) | 90.8% (inactive) | 89.1% (inactive) | -2.19% (inactive) | 91.3 | 89.1 | -6% (inactive) | -0.16% (inactive)
COc1ccc(S(=O)(=O)N2CCOCC2)cc1C(=O)Nc1cc(C)on1 | 102 | 124% (inactive) | 102% (inactive) | 102% (inactive) | 93.9% (inactive) | 8.07% (inactive) | 85.8 | 93.9 | -3.42% (inactive) | -9.83% (inactive)
COc1nc(N2CCOCC2)nc(-n2cccc2)n1 | 94.5 | 86.5% (inactive) | 94.5% (inactive) | 90.6% (inactive) | 87.4% (inactive) | 13.8% (inactive) | 73.6 | 87.4 | -4.08% (inactive) | -5.09% (inactive)
CN(Cc1ccccc1)C(=O)c1ccc2c(c1)OCO2 | 101 | 97% (inactive) | 101% (inactive) | 88.2% (inactive) | 108% (inactive) | 17.7% (inactive) | 90.3 | 108 | -2.53% (inactive) | 4.43% (inactive)

SMILES | viability [1] [%] | Her2 level [2] | viability [3] | viability [4] | viability [5] | differential viability (reversal) ([6]; H69AR cells + 2 uM doxorubicin) | viability [6, 9] [%] | viability [6, 10] [%] | inhibition [7] | inhibition [8]
Cc1ccc(OCCC(=O)OCC(=O)C(C)(C)C)cc1 | 81.5 | 92.5% (inactive) | 81.5% (inactive) | 94.2% (inactive) | 92.8% (inactive) | 7.79% (inactive) | 85 | 92.8 | 0.26% (inactive) | -3.67% (inactive)
CCC(=O)N[C@@H]1CC(C(C)(C)NC(=O)CC)CC=C1C (stereo not given in full) | 105 | 83.5% (inactive) | 105% (inactive) | 93.4% (inactive) | 86.4% (inactive) | -1% (inactive) | 87.4 | 86.4 | -5.33% (inactive) | -0.33% (inactive)
CC1(C)CC(=O)C(CC2=C(O)CC(C)(C)CC2=O)=C(O)C1 | 95 | 91% (inactive) | 95% (inactive) | 94.4% (inactive) | 102% (inactive) | 10.5% (inactive) | 91.8 | 102 | -3.68% (inactive) | -4% (inactive)
CCOc1cc(C(=O)NCc2ccncc2)cc(OCC)c1OCC | 117 | 92% (inactive) | 117% (inactive) | 94.4% (inactive) | 90.7% (inactive) | 2.97% (inactive) | 87.7 | 90.7 | -6.27% (inactive) | -4.76% (inactive)
CC(=O)Nc1c(-c2ccc(F)cc2)nc2ccccn12 | 94.5 | 107% (inactive) | 94.5% (inactive) | 114% (inactive) | 87.7% (inactive) | -19.5% (inactive) | 107 | 87.7 | -4.67% (inactive) | 1% (inactive)
CCCCN(c1ccccc1)S(=O)(=O)c1ccc2c(c1)CCN2C(=O)CCC(=O)O | 116 | 100% (inactive) | 116% (inactive) | 93.8% (inactive) | 91.9% (inactive) | 1.98% (inactive) | 90 | 91.9 | -1.58% (inactive) | -6.73% (inactive)
CC(C)CCNc1cc(=O)n(C)c(=O)n1C | 83.5 | 120% (inactive) | 83.5% (inactive) | 91% (inactive) | 88.2% (inactive) | -0.405% (inactive) | 88.6 | 88.2 | -1.3% (inactive) | 20.3% (inactive)
COc1ccc(-c2cc3n(n2)CCc2nc4ccccc4n2-3)cc1 | 95.5 | 70% (inactive) | 95.5% (inactive) | 87% (inactive) | 93.3% (inactive) | 6.67% (inactive) | 86.7 | 93.3 | -5.2% (inactive) | 0.48% (inactive)
Nc1sccc1C(=O)c1ccc(Cl)cc1 | 100 | 85% (inactive) | 100% (inactive) | 82.9% (inactive) | 90.2% (inactive) | 4.88% (inactive) | 85.3 | 90.2 | 0% (inactive) | -4.17% (inactive)
Cn1c(=O)c2c(nc(N3CCCCC3)n2CCSc2nc3ccccc3o2)n(C)c1=O | 100 | 105% (inactive) | 100% (inactive) | 88.4% (inactive) | 82.2% (inactive) | 1.8% (inactive) | 80.4 | 82.2 | -0.67% (inactive) | -6.39% (inactive)
CCCCC(CC)C(=O)Nc1ccc(Cl)cn1 (stereo not given) | 103 | 102% (inactive) | 103% (inactive) | 98.3% (inactive) | 94.3% (inactive) | 12.2% (inactive) | 82.1 | 94.3 | -5.47% (inactive) | 1.97% (inactive)
Cc1ccc(OC(=O)NC2CCS(=O)(=O)C2)cc1C (stereo not given) | 108 | 95% (inactive) | 108% (inactive) | 103% (inactive) | 95.3% (inactive) | 2.59% (inactive) | 92.7 | 95.3 | -2.11% (inactive) | 6.23% (inactive)
Cc1cc(OC(=O)N2CCOCC2)cc(C)c1Cl | 93.5 | 94.5% (inactive) | 93.5% (inactive) | 88.7% (inactive) | 105% (inactive) | 19.9% (inactive) | 84.9 | 105 | -3.55% (inactive) | -6.35% (inactive)
Cc1cc(OCC(=O)N2CCCC2)cc(C)c1Cl | 102 | 96% (inactive) | 102% (inactive) | 101% (inactive) | 89.6% (inactive) | 16.1% (inactive) | 73.5 | 89.6 | -6.8% (inactive) | -0.33% (inactive)
Cc1ccc(-c2cc(C(F)(F)F)n3ncc(C(=O)O)c3n2)cc1 | 91 | 90.5% (inactive) | 91% (inactive) | 113% (inactive) | 99.7% (inactive) | 7.33% (inactive) | 92.4 | 99.7 | -7.87% (inactive) | 0.48% (inactive)
CC(C)C(=O)Nc1ccc2c(c1)nc1n2CCSC1 | 104 | 95% (inactive) | 104% (inactive) | 111% (inactive) | 95.4% (inactive) | 10.4% (inactive) | 85 | 95.4 | -0.78% (inactive) | -6.83% (inactive)

— PubChem BioAssay
